The record followed here is ChEMBL document CHEMBL3217531, “Potential Drug Abuse Therapeutics Derived from the Hallucinogenic Natural Product Salvinorin A” (Medchemcomm, 2011).

One may read the Ki as a dissociation constant, usually derived from enzyme kinetics or from competition with a known ligand. Higher therefore signals weaker binding. For orientation: Emax means the greatest response seen or fitted, relative to the assay's reference. In general, EC50 refers to the midpoint of the concentration-response curve. A low value points to a more potent agent.

The source made the active and inactive calls. The rule behind the calls is not given here. Some results are limits rather than exact numbers.

Experiment [1] has as its target Delta-type opioid receptor (Homo sapiens, UniProt P41143). The experiment in a line: Displacement of [3H]DADLE from human delta opioid receptor expressed in CHO cell membrane after 2 hrs by liquid scintillation counting analysis. Type of experiment: cell membranes. (Displacement assays read how much labelled ligand stays bound in the presence of the test substance.)

Experiment [2] deals with Mu-type opioid receptor (Homo sapiens, UniProt P35372). The experiment in a line: Displacement of [3H]DAMGO from human mu opioid receptor expressed in CHO cell membrane after 2 hrs by liquid scintillation counting analysis. Type of experiment: cell membranes.
Experiment [3] concerns the target T1, Kappa-type opioid receptor (Homo sapiens, UniProt P41145). The experiment in a line: Displacement of [3H]U69593 from human kappa opioid receptor expressed in CHO cell membrane after 2 hrs by scintillation counting analysis. It is filed as cell membranes.
For experiment [4], the target named is T1, Kappa-type opioid receptor. The experiment in a line: Agonist activity at human kappa opioid receptor expressed in CHO cell membrane assessed as [35S]GTPgammaS binding after 3 hrs by liquid scintillation counting analysis relative to (-)-U50488H. It is filed as functional, cell membranes. Background: GTPγS is a poorly hydrolysed GTP analogue; its binding reports G protein activation.

Experiment [5] deals with T1, Kappa-type opioid receptor. Description: Agonist activity at human kappa opioid receptor expressed in CHO cell membrane assessed as [35S]GTPgammaS binding after 3 hrs by liquid scintillation counting analysis. Type of experiment: functional, cell membranes.
The subject of experiment [6] is Rattus norvegicus. The experiment in a line: Antiaddiction activity in rat assessed as reduction in cocaine-induced drug seeking activity at 1 mg/kg, ip treated for 5 to 10 mins prior to priming injection of cocaine measured for 2 hrs. It is filed as functional, organism-based. The arrangement: dose 1 mg/kg. The procedure, abridged:
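Rats trained on FR5 cocaine self-administration (0.5 mg kg⁻¹/infusion, paired light cue, 2 h sessions). Extinction with sterile heparinized saline until active lever responses <20 per 2 h session. Next day, IP vehicle (75% DMSO) or test dose 5–10 min before IP cocaine prime (20 mg kg⁻¹). Active lever responding recorded for 2 h. N = 6 at 1 mg kg⁻¹; mean ±SEM.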

Experiment [7] addresses T1, Kappa-type opioid receptor. Description: Agonist activity at human kappa opioid receptor expressed in CHO cell membrane by [35S]GTPgammaS binding assay. Type of experiment: functional, cell membranes.

T1 sequence (P41145 whole entry): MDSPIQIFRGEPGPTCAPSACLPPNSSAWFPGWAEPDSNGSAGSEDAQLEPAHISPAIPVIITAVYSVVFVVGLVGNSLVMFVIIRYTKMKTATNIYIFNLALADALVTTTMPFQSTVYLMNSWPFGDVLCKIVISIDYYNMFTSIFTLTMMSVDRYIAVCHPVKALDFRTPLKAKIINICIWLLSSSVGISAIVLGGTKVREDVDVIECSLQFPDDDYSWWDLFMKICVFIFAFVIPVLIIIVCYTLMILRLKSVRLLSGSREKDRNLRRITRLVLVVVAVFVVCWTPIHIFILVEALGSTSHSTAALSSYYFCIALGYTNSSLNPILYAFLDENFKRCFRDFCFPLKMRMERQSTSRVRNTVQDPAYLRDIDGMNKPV
Chain of Delta-type opioid receptor (P41143 whole entry): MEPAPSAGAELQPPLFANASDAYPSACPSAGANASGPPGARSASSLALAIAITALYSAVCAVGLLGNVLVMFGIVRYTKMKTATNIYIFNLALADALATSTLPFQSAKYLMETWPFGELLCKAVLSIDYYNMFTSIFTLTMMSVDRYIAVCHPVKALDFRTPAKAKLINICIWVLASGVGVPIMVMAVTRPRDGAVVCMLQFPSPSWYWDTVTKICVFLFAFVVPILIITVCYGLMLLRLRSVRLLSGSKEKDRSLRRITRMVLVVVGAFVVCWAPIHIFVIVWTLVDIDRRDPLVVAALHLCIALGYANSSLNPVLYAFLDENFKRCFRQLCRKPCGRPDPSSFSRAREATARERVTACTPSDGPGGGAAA
Chain of Mu-type opioid receptor (P35372 whole entry): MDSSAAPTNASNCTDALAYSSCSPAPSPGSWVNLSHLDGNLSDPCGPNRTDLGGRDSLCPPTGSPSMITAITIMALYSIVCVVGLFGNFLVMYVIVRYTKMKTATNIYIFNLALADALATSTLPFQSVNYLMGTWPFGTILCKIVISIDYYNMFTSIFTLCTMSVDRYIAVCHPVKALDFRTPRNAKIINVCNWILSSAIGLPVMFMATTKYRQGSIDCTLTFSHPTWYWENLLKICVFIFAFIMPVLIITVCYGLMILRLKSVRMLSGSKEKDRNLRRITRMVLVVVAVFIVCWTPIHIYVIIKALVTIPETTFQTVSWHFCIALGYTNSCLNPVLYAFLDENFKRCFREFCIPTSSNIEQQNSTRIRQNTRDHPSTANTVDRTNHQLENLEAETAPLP

For `CCO[C@@H](C)O[C@H]1C[C@@H](C(=O)OC)[C@]2(C)CC[C@H]3C(=O)O[C@H](c4ccoc4)C[C@]3(C)[C@H]2C1=O`, the figures for the inhibitory constant (Ki) in experiment [1] and in experiment [2] were more than 5000 nM and 777 nM, respectively.

For `COC(=O)[C@@H]1C[C@H](OC=O)C(=O)[C@H]2[C@@]1(C)CC[C@H]1C(=O)O[C@H](c3ccoc3)C[C@]21C`, the Ki in experiment [3] is 41 nM; in experiment [1], more than 10000 nM; in experiment [2] it was more than 10000 nM.

Turning to `COC(=O)[C@@H]1C[C@H](O[C@H]2CCCO2)C(=O)[C@H]2[C@@]1(C)CC[C@H]1C(=O)O[C@H](c3ccoc3)C[C@]21C`, the Ki in experiment [3] was 81 nM; in experiment [1], more than 10000 nM; in experiment [2] it was more than 10000 nM. In addition, the Emax in experiment [4] was determined as 103%. For the same compound, the ED50 in experiment [5] worked out at 690 nM.

With `CCOCO[C@H]1C[C@@H](C(=O)OC)[C@]2(C)CC[C@H]3C(=O)O[C@H](c4ccoc4)C[C@]3(C)[C@H]2C1=O` [SALVINORIN B ETHOXYMETHYL ETHER], the results for the Ki in experiment [3], in experiment [1] and in experiment [2] were 3.13 nM, 1020 nM and 41 nM, respectively. Moreover, the Emax in experiment [4] worked out at 127%.

For the compound `COC(=O)[C@@H]1C[C@H](O[C@@H]2CCCCO2)C(=O)[C@H]2[C@@]1(C)CC[C@H]1C(=O)O[C@H](c3ccoc3)C[C@]21C`, the Ki in experiment [3] is 6.21 nM; in experiment [1], more than 10000 nM; in experiment [2], more than 10000 nM. For the same compound, the Emax in experiment [4] is 109%. Also, the outcome in experiment [6] was Active.

`COC(=O)[C@@H]1C[C@H](O[C@@H]2CCCO2)C(=O)[C@H]2[C@@]1(C)CC[C@H]1C(=O)O[C@H](c3ccoc3)C[C@]21C`: the Ki in experiment [3] is 75 nM; in experiment [1] it was more than 10000 nM; in experiment [2], more than 10000 nM. For the same compound, the maximal response (Emax) in experiment [4] was found to be 112%. Also, in experiment [5], the ED50 was determined as 1220 nM.

Regarding `CCNC(=O)O[C@H]1C[C@@H](C(=O)OC)[C@]2(C)CC[C@H]3C(=O)O[C@H](c4ccoc4)C[C@]3(C)[C@H]2C1=O`, the inhibition constant (Ki) in experiment [3] was more than 10000 nM; in experiment [1], more than 10000 nM; in experiment [2], 1540 nM. Moreover, the EC50 in experiment [7] is more than 1000 nM.

Compound `COC(=O)[C@@H]1C[C@H](OC(C)=O)C(=O)[C@H]2[C@@]1(C)CC[C@H]1C(=O)O[C@H](C(=O)N3CCCCC3)C[C@]21C` displayed an inhibitory constant (Ki) in experiment [3] (cho) of 140 nM. For the same compound, the maximal response (Emax) in experiment [4] stood at 85%. The ED50 in experiment [5] came out at 5110 nM.

For `CCO[C@H](C)O[C@H]1C[C@@H](C(=O)OC)[C@]2(C)CC[C@H]3C(=O)O[C@H](c4ccoc4)C[C@]3(C)[C@H]2C1=O`, the Ki is more than 5000 nM in experiment [1] and more than 5800 nM in experiment [2].

Consider `COCO[C@H]1C[C@@H](C(=O)OC)[C@]2(C)CC[C@H]3C(=O)O[C@H](C(=O)N4CCCCC4)C[C@]3(C)[C@H]2C1=O`, for which the Ki in experiment [3] was 59 nM; in experiment [1] it was more than 3000 nM; in experiment [2], more than 3000 nM. Besides, the maximal response (Emax) in experiment [4] turned out to be 113%.

Turning to `COC(=O)[C@@H]1C[C@H](O[C@H]2CCCCO2)C(=O)[C@H]2[C@@]1(C)CC[C@H]1C(=O)O[C@H](c3ccoc3)C[C@]21C`, the values for the Ki in experiment [3], in experiment [1] and in experiment [2] were 300 nM, more than 10000 nM and more than 10000 nM, respectively.

As for `CCO[C@@H](CBr)O[C@H]1C[C@@H](C(=O)OC)[C@]2(C)CC[C@H]3C(=O)O[C@H](c4ccoc4)C[C@]3(C)[C@H]2C1=O`, the Ki in experiment [3] was 5260 nM; in experiment [1], more than 5000 nM; in experiment [2], more than 3000 nM.

`CCO[C@H](CBr)O[C@H]1C[C@@H](C(=O)OC)[C@]2(C)CC[C@H]3C(=O)O[C@H](c4ccoc4)C[C@]3(C)[C@H]2C1=O`: the Ki in experiment [3] was 7440 nM; in experiment [1], more than 5000 nM; in experiment [2] it was 3520 nM.

`CCOC(=O)O[C@H]1C[C@@H](C(=O)OC)[C@]2(C)CC[C@H]3C(=O)O[C@H](c4ccoc4)C[C@]3(C)[C@H]2C1=O`: the Ki in experiment [3] was 171 nM; in experiment [1], more than 10000 nM; in experiment [2], more than 10000 nM.
